Among the data in ChEMBL document CHEMBL2150855, “Tocotrienamines and tocopheramines: reactions with radicals and metal ions” (Bioorg Med Chem, 2011) are Activity values, retold here.

Format in all cases: functional
A short description of assay [1]: Antioxidant activity assessed as ABTS+ free radical scavenging activity by TEAC assay. An outline of the steps:
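TEAC assay measures reduction of the ABTS radical cation, with results expressed as Trolox equivalents. Data are mean ± SD of three series run in triplicate, with Student–Newman–Keuls post-hoc ANOVA (p<0.05).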

Assay [2] can be described thus: Antioxidant activity assessed as ferric ion reducing power by FRAP method. An outline of the steps: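 FRAP assay adapted for lipophilic antioxidants: Fe3+–TPTZ complex reduction in 300 mM acetate buffer, pH 3.6, at a 1:500 molar ratio of test compound to ferric ions. Data are mean ± SD of three series run in triplicate, with Student–Newman–Keuls post-hoc ANOVA (p<0.05).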

In assay [3] the test system is Radical scavenging activity. Put plainly: Antioxidant activity assessed as DPPH free radical scavenging activity. (In general: DPPH is a stable violet radical that fades when it is reduced.)
A short description of assay [4]: Antioxidant activity assessed as nitration product using HOC6H3(Me)2-(2,6) as substrate at FeCl3 to compound to phenol concentration 100:1:1. An outline of the steps:
(§1)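 FeCl3 used as oxidant at 10:1 and 100:1 molar ratios to test compound, with phenolic substrate at 1:1 to compound (FeCl3/compound/phenolic 10:1:1 or 100:1:1), in 50:50 v/v H2O/EtOH. Percent conversion to nitration product determined. Means of triplicate experiments.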

The nature of assay [5]: Antioxidant activity assessed as formation of DPPH breakdown product at 0.5 mM incubated for 20 mins by HPLC. The method in brief:
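Aerobic DPPH (0.5 mM) mixed with test compound (0.5 mM) and incubated 20 min at room temperature. Reaction products analysed by HPLC, taking the peak area of the product eluting at 4 min. Mean ± SD of five experiments.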

Assay [6] can be described thus: Antioxidant activity assessed as nitration product using HOC6H3(t-Bu)2-(2,6) as substrate at FeCl3 to compound to phenol concentration 10:1:1. An outline of the steps:
as §1

The nature of assay [7]: Antioxidant activity assessed as nitration product using PhOMe as substrate at FeCl3 to compound to phenol concentration 100:1:1. An outline of the steps:
as §1

Assay [8] is described as follows: Antioxidant activity assessed as reduction in copper-mediated ascorbic acid oxidation preincubated for 10 mins measured for every 2 mins upto 2 hrs by UV spectrophotometry. The method in brief:
(§2)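 Test compound suspension combined with Chelex-treated water containing 2 µM Cu+. Plate pre-incubated 10 min at 37 °C, then ascorbate added (from a 2 mM stock, pH 7) to a starting 200 µM. A265 read every 2 min for 2 h at 37 °C to obtain the initial depletion rate. Ethanol vehicle served as baseline and DTPA as chelator control. Triplicate.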

Assay [9] can be described thus: Antioxidant activity assessed as nitration product using PhOMe as substrate at FeCl3 to compound to phenol concentration 10:1:1. An outline of the steps: as §1
Assay [10] is described as follows: Antioxidant activity assessed as reduction in copper-mediated ascorbic acid oxidation at 100 uM preincubated for 10 mins measured for every 2 mins upto 2 hrs by UV spectrophotometrya. Further details: scale not given: the % may be the effect or the level left. The method in brief: as §2
A short description of assay [11]: Antioxidant activity assessed as nitration product using MeOC6H3(Me)2-(2,6) as substrate at FeCl3 to compound to phenol concentration 10:1:1. The method in brief:
as §1

Assay [12] has as its system Radical scavenging activity. Put plainly: Antioxidant activity assessed as rate constant for DPPH free radical scavenging activity by stopped flow spectroscopy. An outline of the steps: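 Stopped-flow rapid mixing with diode-array photometer detection. Antioxidant stocks (ca. 2 mM) and DPPH (200 µM) prepared in ethanol; DPPH (200 µM) in acetonitrile also used. Starting antioxidant concentration after mixing is half the stock. Second-order rate constant derived from the kinetics.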

A short description of assay [13]: Antioxidant activity assessed as nitration product using PhOH as substrate at FeCl3 to compound to phenol concentration 100:1:1. An outline of the steps:
as §1

The nature of assay [14]: Antioxidant activity assessed as nitration product using PhOH as substrate at FeCl3 to compound to phenol concentration 10:1:1. An outline of the steps: as §1
Assay [15] is described as follows: Antioxidant activity assessed as nitration product at 1:1 compound to salicylic acid concentration. The method in brief:
as §1

The nature of assay [16]: Antioxidant activity assessed as nitration product using HOC6H3(t-Bu)2-(2,6) as substrate at FeCl3 to compound to phenol concentration 100:1:1. The method in brief: as §1
The nature of assay [17]: Antioxidant activity assessed as nitration product using MeOC6H3(Me)2-(2,6) as substrate at FeCl3 to compound to phenol concentration 100:1:1. The method in brief: as §1
The nature of assay [18]: Antioxidant activity assessed as nitration product using HOC6H3(Me)2-(2,6) as substrate at FeCl3 to compound to phenol concentration 10:1:1. The method in brief: as §1
A short description of assay [19]: Antioxidant activity assessed as nitration product at 1:1 compound to phenol concentration. The method in brief: as §1

Active and inactive are the calls of the source. The rule behind the calls is not given here.

Consider `CC(C)=CCC/C(C)=C/CC/C(C)=C/CC[C@]1(C)CCc2cc(N)c(C)c(C)c2O1`, for which the outcome in assay [1], in [2] and in [3] was Active.
For the compound `Cc1cc(O)cc2c1OC(C)(CCC(=O)O)CC2` (racemic), the outcome in assay [1], in [2] and in [3] was Active.
For the compound `CC(C)=CCC/C(C)=C/CC/C(C)=C/CC[C@]1(C)CCc2cc(N)cc(C)c2O1`, the result in [1], in assay [2] and in assay [3] was Active.
Consider `Cc1c(C)c2c(c(C)c1N)CC[C@@](C)(CCC[C@H](C)CCC[C@H](C)CCCC(C)C)O2`, for which the Activity was 9% in assay [4]; 0.2% in assay [6]; 2% in [7]; “Dose-dependent effect” in assay [8]; 0% in assay [9]; 19.5% in assay [10]. Besides, the Activity in assay [11] was 0%; in [12] it was 4290 L/mol/s; in assay [13], 26%; in assay [14], 12%; in [15], 8%; in assay [16] it was 0.4%. Further, in [18], the Activity stood at 4%. Moreover, the outcome in assay [5], in [1], in assay [2] and in assay [3] was Active. In addition, the outcome in assay [17] was inactive.
For `CC(C)=CCC/C(C)=C/CC/C(C)=C/CC[C@]1(C)CCc2cc(O)cc(C)c2O1`, the outcome in assay [1], in assay [2] and in assay [3] was Active.
On to `Cc1c(C)c2c(c(C)c1O)CC[C@@](C)(CCC[C@H](C)CCC[C@H](C)CCCC(C)C)O2`, for which the outcome in assay [5] was inactive. Further, the result in assay [1], in assay [2] and in assay [3] was Active. The Activity in assay [12] was 280 L/mol/s.
For the compound `Cc1c(O)cc2c(c1C)OC(C)(CCC(=O)O)CC2` (racemic), the outcome in assay [1], in assay [2] and in assay [3] was Active.
For the compound `Cc1c(N)cc2c(c1C)O[C@](C)(CCC[C@H](C)CCC[C@H](C)CCCC(C)C)CC2`, the Activity entry in [8] was “Dose-dependent effect”; in [10], 35%. The outcome in [1], in [2] and in assay [3] was Active.
As to `Cc1cc(O)cc2c1O[C@](C)(CCC[C@H](C)CCC[C@H](C)CCCC(C)C)CC2`, the result in [1], in assay [2] and in [3] was Active.
With `CC(C)=CCC/C(C)=C/CC/C(C)=C/CC[C@]1(C)CCc2c(C)c(O)c(C)c(C)c2O1`, the outcome in assay [1], in [2] and in assay [3] was Active.
As for `Cc1cc(N)cc2c1O[C@](C)(CCC[C@H](C)CCC[C@H](C)CCCC(C)C)CC2`, the Activity result is “Dose-dependent effect” in assay [8] and 44.7% in assay [10]. Moreover, the outcome in [1], in assay [2] and in assay [3] was Active.
On to `Cc1c(O)cc2c(c1C)O[C@](C)(CCC[C@H](C)CCC[C@H](C)CCCC(C)C)CC2`, for which the Activity in assay [19] came to 13%. Besides, the result in [1], in [2] and in [3] was Active.
Regarding `CC(C)=CCC/C(C)=C/CC/C(C)=C/CC[C@]1(C)CCc2c(C)c(N)c(C)c(C)c2O1`, the outcome in assay [1], in assay [2] and in [3] was Active.
Consider `Cc1c(C)c2c(c(C)c1O)CCC(C)(CCC(=O)O)O2` (racemic), for which the outcome in [1], in assay [2] and in [3] was Active.
As for `CC(C)=CCC/C(C)=C/CC/C(C)=C/CC[C@]1(C)CCc2cc(O)c(C)c(C)c2O1`, the result in assay [1], in assay [2] and in assay [3] was Active.
In the case of `Cc1c(O)cc2c(c1C)OC(C)(C)CC2`, the Activity in assay [19] turned out to be 3%.
In the case of `Cc1c(C)c2c(c(C)c1O)CC[C@@](C)(CCCC(C)CCCC(C)CCCC(C)C(=O)O)O2` (mixture of isomers), the result in [1], in assay [2] and in assay [3] was Active.
